# Measured values taken from ChEMBL document CHEMBL3352013, “The design and synthesis of potent and selective inhibitors of Trypanosoma brucei glycogen synthase kinase 3 for the treatment of human african trypanosomiasis” (J Med Chem, 2014).
# System: not listed separately
# Test: Inhibition of Trypanosoma brucei GSK3 using biotinylated GSP2 substrate by flashplate assay
# Conditions: not given
# Procedure, shortened: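 Radiometric Flashplate assay: 2.5 nM TbGSK3 short, 1 μM biotinylated GSP2, 1 μM ATP plus [γ-33P]-ATP. 10-point titration 30 μM to 0.3 nM final, 1% DMSO. IC50 averaged over two or more experiments; standard GW8510 used for reproducibility (MSR).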
row,SMILES,IC50 [µM]
1,COc1cccc(OC)c1C(=O)Nc1c[nH]nc1C(=O)N[C@H]1CC[C@H](OC)CC1,0.002
2,CO[C@H]1CC[C@H](NC(=O)c2n[nH]cc2NC(=O)c2ccccc2)CC1,0.024

# System: MRC5
# Test: Cytotoxicity against human MRC5 cells assessed as growth inhibition after 72 hrs
# Format: cell-based
# Conditions: MRC5, 72 h
# Procedure, shortened: (§1)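 Resazurin viability assay: 2 × 10³ cells/well (MRC5 in MEM + 10% FBS; bloodstream-form T. b. brucei in appropriate medium), compounds 50 μM to 0.5 nM, 37 °C, 5% CO₂ for 69 h, then resazurin 50 μM final for further 4 h; fluorescence read. Concentration giving 50% growth inhibition over 72 h; average of two or more experiments.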
row,SMILES,EC50 [µM]
1,COc1cccc(OC)c1C(=O)Nc1c[nH]nc1C(=O)N[C@H]1CC[C@H](OC)CC1,31
2,CO[C@H]1CC[C@H](NC(=O)c2n[nH]cc2NC(=O)c2ccccc2)CC1,0.8

# Target: Mitogen-activated protein kinase 1 (Homo sapiens) (UniProt P28482)
# Sequence (P28482 whole entry): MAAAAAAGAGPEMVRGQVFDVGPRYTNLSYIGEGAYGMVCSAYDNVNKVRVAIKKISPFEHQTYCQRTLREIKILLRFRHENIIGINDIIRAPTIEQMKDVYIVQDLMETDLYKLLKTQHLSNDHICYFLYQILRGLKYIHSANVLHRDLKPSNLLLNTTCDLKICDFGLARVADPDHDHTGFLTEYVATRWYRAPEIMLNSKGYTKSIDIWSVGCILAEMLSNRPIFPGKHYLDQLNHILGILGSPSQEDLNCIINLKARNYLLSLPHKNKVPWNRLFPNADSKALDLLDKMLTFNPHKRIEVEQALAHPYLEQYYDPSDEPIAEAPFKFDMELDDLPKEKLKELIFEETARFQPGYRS
# Test: Inhibition of ERK2 (unknown origin) assessed as residual enzyme activity at 10 uM
# Conditions: not given
row,SMILES,Activity [%]
1,COc1cccc(OC)c1C(=O)Nc1c[nH]nc1C(=O)N[C@H]1CC[C@H](OC)CC1,51
2,CO[C@H]1CC[C@H](NC(=O)c2n[nH]cc2NC(=O)c2ccccc2)CC1,18

# Target: Glycogen synthase kinase-3 beta (Homo sapiens) (UniProt P49841)
# Test: Inhibition of GSK3b (unknown origin) assessed as residual enzyme activity at 10 uM
# Conditions: not given
row,SMILES,Activity [%]
1,COc1cccc(OC)c1C(=O)Nc1c[nH]nc1C(=O)N[C@H]1CC[C@H](OC)CC1,0
2,CO[C@H]1CC[C@H](NC(=O)c2n[nH]cc2NC(=O)c2ccccc2)CC1,33

# Target: T1, Dual specificity tyrosine-phosphorylation-regulated kinase 3 (Homo sapiens) (UniProt O43781)
# T1 sequence (whole entry): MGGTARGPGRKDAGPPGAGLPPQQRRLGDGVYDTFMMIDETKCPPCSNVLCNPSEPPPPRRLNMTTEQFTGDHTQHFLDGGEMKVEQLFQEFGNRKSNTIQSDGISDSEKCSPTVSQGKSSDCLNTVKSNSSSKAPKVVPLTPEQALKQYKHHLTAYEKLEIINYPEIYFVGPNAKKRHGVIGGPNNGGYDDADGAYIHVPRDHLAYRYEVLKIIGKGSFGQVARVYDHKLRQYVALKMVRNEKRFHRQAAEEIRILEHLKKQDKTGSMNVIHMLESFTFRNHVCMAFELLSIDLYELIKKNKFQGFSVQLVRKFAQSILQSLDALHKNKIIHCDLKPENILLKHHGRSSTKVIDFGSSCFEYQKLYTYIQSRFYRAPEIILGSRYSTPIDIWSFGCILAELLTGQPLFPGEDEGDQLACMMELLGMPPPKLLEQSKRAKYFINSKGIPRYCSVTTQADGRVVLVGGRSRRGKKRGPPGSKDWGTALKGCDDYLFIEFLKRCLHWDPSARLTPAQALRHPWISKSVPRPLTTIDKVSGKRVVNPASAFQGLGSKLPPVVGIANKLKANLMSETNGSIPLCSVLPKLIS
# Test: Inhibition of DYRK3 (unknown origin) assessed as residual enzyme activity at 10 uM
# Conditions: not given
row,SMILES,Activity [%]
1,COc1cccc(OC)c1C(=O)Nc1c[nH]nc1C(=O)N[C@H]1CC[C@H](OC)CC1,100
2,CO[C@H]1CC[C@H](NC(=O)c2n[nH]cc2NC(=O)c2ccccc2)CC1,24

# Target: Dual specificity mitogen-activated protein kinase kinase 1 (Homo sapiens) (UniProt Q02750)
# Sequence (Q02750 whole entry): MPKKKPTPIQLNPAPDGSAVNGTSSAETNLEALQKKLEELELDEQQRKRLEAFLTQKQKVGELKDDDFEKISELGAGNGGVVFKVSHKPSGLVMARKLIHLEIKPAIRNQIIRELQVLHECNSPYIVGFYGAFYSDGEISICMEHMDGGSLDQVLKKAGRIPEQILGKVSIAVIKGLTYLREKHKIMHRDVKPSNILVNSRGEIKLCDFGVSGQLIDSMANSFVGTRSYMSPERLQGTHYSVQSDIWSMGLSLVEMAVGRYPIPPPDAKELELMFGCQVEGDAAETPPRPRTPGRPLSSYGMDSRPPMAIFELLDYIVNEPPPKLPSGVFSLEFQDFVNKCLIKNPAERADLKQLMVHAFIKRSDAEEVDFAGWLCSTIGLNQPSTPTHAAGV
# Test: Inhibition of MKK1 (unknown origin) assessed as residual enzyme activity at 10 uM
# Conditions: not given
row,SMILES,Activity [%]
1,COc1cccc(OC)c1C(=O)Nc1c[nH]nc1C(=O)N[C@H]1CC[C@H](OC)CC1,83
2,CO[C@H]1CC[C@H](NC(=O)c2n[nH]cc2NC(=O)c2ccccc2)CC1,54

# Target: Serine/threonine-protein kinase pim-3 (Homo sapiens) (UniProt Q86V86)
# Test: Inhibition of PIM3 (unknown origin) assessed as residual enzyme activity at 10 uM
# Conditions: not given
row,SMILES,Activity [%]
1,COc1cccc(OC)c1C(=O)Nc1c[nH]nc1C(=O)N[C@H]1CC[C@H](OC)CC1,94
2,CO[C@H]1CC[C@H](NC(=O)c2n[nH]cc2NC(=O)c2ccccc2)CC1,19

# Target: Glycogen synthase kinase-3 (Homo sapiens, UniProt P49840+P49841)
# Test: Inhibition of human GSK3 using biotinylated GSP2 substrate by flashplate assay
# Format: protein assay
# Conditions: not given
row,SMILES,IC50 [µM]
1,COc1cccc(OC)c1C(=O)Nc1c[nH]nc1C(=O)N[C@H]1CC[C@H](OC)CC1,< 0.005
2,CO[C@H]1CC[C@H](NC(=O)c2n[nH]cc2NC(=O)c2ccccc2)CC1,< 0.005

# Target: T2, Dual specificity tyrosine-phosphorylation-regulated kinase 2 (Homo sapiens) (UniProt Q92630)
# T2 sequence (whole entry): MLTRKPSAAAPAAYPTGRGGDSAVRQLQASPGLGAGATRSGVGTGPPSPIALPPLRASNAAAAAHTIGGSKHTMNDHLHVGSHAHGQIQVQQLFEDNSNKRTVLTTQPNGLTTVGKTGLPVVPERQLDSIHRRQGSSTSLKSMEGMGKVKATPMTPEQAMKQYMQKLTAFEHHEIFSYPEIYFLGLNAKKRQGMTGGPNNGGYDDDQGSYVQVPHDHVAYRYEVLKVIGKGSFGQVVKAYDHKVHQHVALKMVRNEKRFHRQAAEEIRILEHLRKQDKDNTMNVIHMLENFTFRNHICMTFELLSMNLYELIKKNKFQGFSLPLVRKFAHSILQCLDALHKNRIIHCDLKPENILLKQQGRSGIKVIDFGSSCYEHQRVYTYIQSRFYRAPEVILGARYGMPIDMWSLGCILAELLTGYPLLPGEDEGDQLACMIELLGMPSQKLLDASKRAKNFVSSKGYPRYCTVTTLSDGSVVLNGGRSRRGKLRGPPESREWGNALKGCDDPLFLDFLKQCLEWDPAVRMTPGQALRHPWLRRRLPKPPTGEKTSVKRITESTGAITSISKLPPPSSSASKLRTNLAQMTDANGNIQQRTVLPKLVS
# Test: Inhibition of DYRK2 (unknown origin) assessed as residual enzyme activity at 10 uM
# Conditions: not given
row,SMILES,Activity [%]
1,COc1cccc(OC)c1C(=O)Nc1c[nH]nc1C(=O)N[C@H]1CC[C@H](OC)CC1,63
2,CO[C@H]1CC[C@H](NC(=O)c2n[nH]cc2NC(=O)c2ccccc2)CC1,3

# Target: CDK2/Cyclin A2 (Homo sapiens, UniProt P24941)
# Test: Inhibition of human CDK2/cyclin A using Biotin-C6-PKTPKKAKKL substrate
# Format: protein-complex assay
# Conditions: not given
row,SMILES,IC50 [µM]
1,COc1cccc(OC)c1C(=O)Nc1c[nH]nc1C(=O)N[C@H]1CC[C@H](OC)CC1,0.19
2,CO[C@H]1CC[C@H](NC(=O)c2n[nH]cc2NC(=O)c2ccccc2)CC1,0.038

# System: not listed separately
# Test: Selectivity ratio, ratio of IC50 for human GSK3 to IC50 Trypanosoma brucei GSK3
# Conditions: not given
row,SMILES,Ratio IC50
1,COc1cccc(OC)c1C(=O)Nc1c[nH]nc1C(=O)N[C@H]1CC[C@H](OC)CC1,< 2.5

# System: not listed separately
# Test: Selectivity ratio, ratio of IC50 for human CDK2/cyclin A to IC50 for Trypanosoma brucei GSK3
# Conditions: not given
row,SMILES,Ratio IC50
1,COc1cccc(OC)c1C(=O)Nc1c[nH]nc1C(=O)N[C@H]1CC[C@H](OC)CC1,95

# Target: Cyclin-dependent kinase 2 (Homo sapiens) (UniProt P24941)
# Test: Inhibition of CDK2 (unknown origin) assessed as residual enzyme activity at 10 uM
# Conditions: not given
row,SMILES,Activity [%]
1,COc1cccc(OC)c1C(=O)Nc1c[nH]nc1C(=O)N[C@H]1CC[C@H](OC)CC1,9
2,CO[C@H]1CC[C@H](NC(=O)c2n[nH]cc2NC(=O)c2ccccc2)CC1,1

# Target: Mitogen-activated protein kinase 9 (Homo sapiens) (UniProt P45984)
# Sequence (P45984 whole entry, looked up): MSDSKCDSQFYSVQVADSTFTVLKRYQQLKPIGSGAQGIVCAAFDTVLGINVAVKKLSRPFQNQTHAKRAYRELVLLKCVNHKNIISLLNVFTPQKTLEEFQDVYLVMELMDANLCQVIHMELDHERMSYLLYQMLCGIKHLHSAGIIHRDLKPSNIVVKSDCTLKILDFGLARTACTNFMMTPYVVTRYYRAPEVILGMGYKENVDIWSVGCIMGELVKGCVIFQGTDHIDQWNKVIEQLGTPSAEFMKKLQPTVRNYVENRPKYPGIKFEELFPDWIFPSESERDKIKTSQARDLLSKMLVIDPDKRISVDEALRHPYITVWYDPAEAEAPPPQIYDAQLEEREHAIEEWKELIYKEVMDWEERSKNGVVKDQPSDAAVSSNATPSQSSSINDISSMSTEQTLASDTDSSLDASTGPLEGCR
# Test: Inhibition of JNK2 (unknown origin) assessed as residual enzyme activity at 10 uM
# Conditions: not given
row,SMILES,Activity [%]
1,COc1cccc(OC)c1C(=O)Nc1c[nH]nc1C(=O)N[C@H]1CC[C@H](OC)CC1,82
2,CO[C@H]1CC[C@H](NC(=O)c2n[nH]cc2NC(=O)c2ccccc2)CC1,51

# Target: Insulin-like growth factor 1 receptor (Homo sapiens) (UniProt P08069)
# Sequence (P08069 31-736 limits assumed): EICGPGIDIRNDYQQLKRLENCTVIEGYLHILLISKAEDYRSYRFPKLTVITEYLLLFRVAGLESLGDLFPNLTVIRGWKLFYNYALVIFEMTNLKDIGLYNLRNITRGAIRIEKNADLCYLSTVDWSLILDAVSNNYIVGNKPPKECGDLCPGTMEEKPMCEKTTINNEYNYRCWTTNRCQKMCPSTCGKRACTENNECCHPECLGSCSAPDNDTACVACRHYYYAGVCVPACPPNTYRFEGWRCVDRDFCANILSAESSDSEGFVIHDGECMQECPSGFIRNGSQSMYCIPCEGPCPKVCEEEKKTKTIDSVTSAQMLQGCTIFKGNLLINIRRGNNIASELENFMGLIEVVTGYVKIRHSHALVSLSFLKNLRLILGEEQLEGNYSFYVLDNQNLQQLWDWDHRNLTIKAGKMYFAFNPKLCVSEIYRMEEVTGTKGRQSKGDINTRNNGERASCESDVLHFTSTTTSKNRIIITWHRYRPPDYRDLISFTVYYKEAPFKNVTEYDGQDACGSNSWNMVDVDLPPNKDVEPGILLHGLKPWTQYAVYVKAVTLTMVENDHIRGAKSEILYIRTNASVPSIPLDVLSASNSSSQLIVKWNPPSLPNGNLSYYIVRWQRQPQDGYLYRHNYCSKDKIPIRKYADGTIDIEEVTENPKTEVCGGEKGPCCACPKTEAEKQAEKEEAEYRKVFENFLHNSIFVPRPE
# Sequence (P08069 741-1367 limits assumed): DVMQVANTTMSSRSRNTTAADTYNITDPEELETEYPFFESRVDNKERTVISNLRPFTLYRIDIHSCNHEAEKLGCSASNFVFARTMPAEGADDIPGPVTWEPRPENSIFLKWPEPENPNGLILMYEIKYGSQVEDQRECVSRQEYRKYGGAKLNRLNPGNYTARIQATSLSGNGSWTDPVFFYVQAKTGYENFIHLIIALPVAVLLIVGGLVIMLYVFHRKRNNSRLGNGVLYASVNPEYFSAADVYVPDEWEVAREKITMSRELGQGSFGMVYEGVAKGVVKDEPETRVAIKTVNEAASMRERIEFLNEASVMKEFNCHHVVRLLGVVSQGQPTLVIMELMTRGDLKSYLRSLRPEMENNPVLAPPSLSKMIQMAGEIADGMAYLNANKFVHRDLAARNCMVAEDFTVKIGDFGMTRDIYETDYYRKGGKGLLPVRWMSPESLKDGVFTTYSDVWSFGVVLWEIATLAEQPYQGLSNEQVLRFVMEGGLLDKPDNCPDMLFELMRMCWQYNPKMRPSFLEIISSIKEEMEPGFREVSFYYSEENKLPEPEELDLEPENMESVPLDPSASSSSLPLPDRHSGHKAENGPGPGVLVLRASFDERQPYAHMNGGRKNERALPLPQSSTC
# Test: Inhibition of IGF-1R (unknown origin) assessed as residual enzyme activity at 10 uM
# Conditions: not given
row,SMILES,Activity [%]
1,COc1cccc(OC)c1C(=O)Nc1c[nH]nc1C(=O)N[C@H]1CC[C@H](OC)CC1,100
2,CO[C@H]1CC[C@H](NC(=O)c2n[nH]cc2NC(=O)c2ccccc2)CC1,96

# Target: Homeodomain-interacting protein kinase 2 (Homo sapiens) (UniProt Q9H2X6)
# Test: Inhibition of HIPK2 (unknown origin) assessed as residual enzyme activity at 10 uM
# Conditions: not given
row,SMILES,Activity [%]
1,COc1cccc(OC)c1C(=O)Nc1c[nH]nc1C(=O)N[C@H]1CC[C@H](OC)CC1,100
2,CO[C@H]1CC[C@H](NC(=O)c2n[nH]cc2NC(=O)c2ccccc2)CC1,14

# Target: MAP kinase-activated protein kinase 2 (Homo sapiens) (UniProt P49137)
# Sequence (P49137 whole entry, looked up): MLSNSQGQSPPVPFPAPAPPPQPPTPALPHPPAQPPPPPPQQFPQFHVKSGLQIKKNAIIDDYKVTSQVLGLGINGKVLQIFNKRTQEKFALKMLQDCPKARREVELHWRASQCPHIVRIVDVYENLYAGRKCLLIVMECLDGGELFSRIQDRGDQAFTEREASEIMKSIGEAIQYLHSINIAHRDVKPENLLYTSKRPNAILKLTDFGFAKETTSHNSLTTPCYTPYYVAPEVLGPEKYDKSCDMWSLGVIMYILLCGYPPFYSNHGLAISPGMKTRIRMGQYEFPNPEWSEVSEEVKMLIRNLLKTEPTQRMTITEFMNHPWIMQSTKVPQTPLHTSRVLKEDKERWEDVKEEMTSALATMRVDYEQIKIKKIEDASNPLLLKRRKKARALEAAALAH
# Test: Inhibition of MAPKAP-K2 (unknown origin) assessed as residual enzyme activity at 10 uM
# Conditions: not given
row,SMILES,Activity [%]
1,COc1cccc(OC)c1C(=O)Nc1c[nH]nc1C(=O)N[C@H]1CC[C@H](OC)CC1,33
2,CO[C@H]1CC[C@H](NC(=O)c2n[nH]cc2NC(=O)c2ccccc2)CC1,92

# Target: Serine/threonine-protein kinase pim-1 (Homo sapiens) (UniProt P11309)
# Sequence (P11309 whole entry, looked up): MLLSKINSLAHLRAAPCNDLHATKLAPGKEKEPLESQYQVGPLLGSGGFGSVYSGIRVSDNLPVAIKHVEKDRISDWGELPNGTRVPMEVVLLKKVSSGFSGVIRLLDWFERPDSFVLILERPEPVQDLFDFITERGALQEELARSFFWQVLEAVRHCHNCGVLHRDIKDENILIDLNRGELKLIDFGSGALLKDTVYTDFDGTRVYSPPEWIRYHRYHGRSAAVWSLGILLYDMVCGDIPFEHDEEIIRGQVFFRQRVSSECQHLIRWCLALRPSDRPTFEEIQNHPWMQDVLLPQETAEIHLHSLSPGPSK
# Test: Inhibition of PIM1 (unknown origin) assessed as residual enzyme activity at 10 uM
# Conditions: not given
row,SMILES,Activity [%]
1,COc1cccc(OC)c1C(=O)Nc1c[nH]nc1C(=O)N[C@H]1CC[C@H](OC)CC1,100
2,CO[C@H]1CC[C@H](NC(=O)c2n[nH]cc2NC(=O)c2ccccc2)CC1,46

# Target: T3, Mitogen-activated protein kinase 15 (Homo sapiens) (UniProt Q8TD08)
# T3 sequence (whole entry): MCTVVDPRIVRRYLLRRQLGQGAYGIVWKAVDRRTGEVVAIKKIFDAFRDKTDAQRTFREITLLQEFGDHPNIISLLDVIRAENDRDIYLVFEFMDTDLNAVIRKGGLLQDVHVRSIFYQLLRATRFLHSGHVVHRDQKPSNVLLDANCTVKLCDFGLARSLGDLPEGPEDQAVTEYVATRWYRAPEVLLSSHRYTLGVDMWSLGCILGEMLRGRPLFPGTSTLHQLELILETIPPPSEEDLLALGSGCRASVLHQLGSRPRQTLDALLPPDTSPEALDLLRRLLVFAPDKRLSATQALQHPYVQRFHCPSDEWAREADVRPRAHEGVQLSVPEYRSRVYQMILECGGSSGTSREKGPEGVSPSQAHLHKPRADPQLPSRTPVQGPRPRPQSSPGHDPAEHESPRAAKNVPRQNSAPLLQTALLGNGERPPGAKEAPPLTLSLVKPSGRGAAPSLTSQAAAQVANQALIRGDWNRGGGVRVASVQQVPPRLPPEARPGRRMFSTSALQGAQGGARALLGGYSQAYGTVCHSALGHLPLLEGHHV
# Test: Inhibition of ERK8 (unknown origin) assessed as residual enzyme activity at 10 uM
# Conditions: not given
row,SMILES,Activity [%]
1,COc1cccc(OC)c1C(=O)Nc1c[nH]nc1C(=O)N[C@H]1CC[C@H](OC)CC1,27
2,CO[C@H]1CC[C@H](NC(=O)c2n[nH]cc2NC(=O)c2ccccc2)CC1,14

# Target: Maternal embryonic leucine zipper kinase (Homo sapiens) (UniProt Q14680)
# Sequence (Q14680 whole entry, looked up): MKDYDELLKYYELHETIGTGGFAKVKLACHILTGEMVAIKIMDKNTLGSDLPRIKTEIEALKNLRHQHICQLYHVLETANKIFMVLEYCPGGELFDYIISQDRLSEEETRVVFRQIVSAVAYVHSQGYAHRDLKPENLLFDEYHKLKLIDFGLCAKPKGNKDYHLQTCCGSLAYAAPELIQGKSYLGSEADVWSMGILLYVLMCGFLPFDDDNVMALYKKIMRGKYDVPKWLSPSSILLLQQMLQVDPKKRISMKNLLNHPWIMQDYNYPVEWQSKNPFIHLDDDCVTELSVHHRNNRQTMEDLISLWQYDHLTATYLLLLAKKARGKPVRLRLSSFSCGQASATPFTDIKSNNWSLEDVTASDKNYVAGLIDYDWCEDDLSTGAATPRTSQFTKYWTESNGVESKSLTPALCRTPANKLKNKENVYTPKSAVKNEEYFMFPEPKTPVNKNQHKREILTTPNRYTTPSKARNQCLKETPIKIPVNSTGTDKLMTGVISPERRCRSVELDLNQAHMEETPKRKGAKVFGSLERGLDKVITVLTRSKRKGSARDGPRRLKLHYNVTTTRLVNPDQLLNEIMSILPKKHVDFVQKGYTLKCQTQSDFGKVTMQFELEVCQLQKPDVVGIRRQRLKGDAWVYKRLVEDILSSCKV
# Test: Inhibition of MELK (unknown origin) assessed as residual enzyme activity at 10 uM
# Conditions: not given
row,SMILES,Activity [%]
1,COc1cccc(OC)c1C(=O)Nc1c[nH]nc1C(=O)N[C@H]1CC[C@H](OC)CC1,100
2,CO[C@H]1CC[C@H](NC(=O)c2n[nH]cc2NC(=O)c2ccccc2)CC1,32

# Target: Mitogen-activated protein kinase 8 (Homo sapiens) (UniProt P45983)
# Sequence (P45983 whole entry): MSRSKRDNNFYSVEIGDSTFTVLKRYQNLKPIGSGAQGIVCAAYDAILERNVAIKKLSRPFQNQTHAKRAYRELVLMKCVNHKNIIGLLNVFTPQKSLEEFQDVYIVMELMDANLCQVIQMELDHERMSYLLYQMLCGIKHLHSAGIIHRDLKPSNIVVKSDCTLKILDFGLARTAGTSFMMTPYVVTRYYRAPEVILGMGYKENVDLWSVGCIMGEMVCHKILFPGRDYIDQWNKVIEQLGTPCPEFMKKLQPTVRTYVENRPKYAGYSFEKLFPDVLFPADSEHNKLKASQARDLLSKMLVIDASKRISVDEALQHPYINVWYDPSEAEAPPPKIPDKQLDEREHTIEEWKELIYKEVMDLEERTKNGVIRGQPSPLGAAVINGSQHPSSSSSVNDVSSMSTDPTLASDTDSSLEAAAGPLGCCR
# Test: Inhibition of JNK1 (unknown origin) assessed as residual enzyme activity at 10 uM
# Conditions: not given
row,SMILES,Activity [%]
1,COc1cccc(OC)c1C(=O)Nc1c[nH]nc1C(=O)N[C@H]1CC[C@H](OC)CC1,77
2,CO[C@H]1CC[C@H](NC(=O)c2n[nH]cc2NC(=O)c2ccccc2)CC1,31

# System: Trypanosoma brucei brucei
# Test: Trypanocidal activity against bloodstream stage of Trypanosoma brucei brucei assessed as inhibition of proliferation after 72 hrs
# Format: functional, organism-based
# Conditions: not given
# Procedure, shortened: as §1
row,SMILES,EC50 [µM]
1,COc1cccc(OC)c1C(=O)Nc1c[nH]nc1C(=O)N[C@H]1CC[C@H](OC)CC1,0.5
2,CO[C@H]1CC[C@H](NC(=O)c2n[nH]cc2NC(=O)c2ccccc2)CC1,1.3

# Target: Dual specificity tyrosine-phosphorylation-regulated kinase 1A (Homo sapiens) (UniProt Q13627)
# Test: Inhibition of DYRK1A (unknown origin) assessed as residual enzyme activity at 10 uM
# Conditions: not given
row,SMILES,Activity [%]
1,COc1cccc(OC)c1C(=O)Nc1c[nH]nc1C(=O)N[C@H]1CC[C@H](OC)CC1,84
2,CO[C@H]1CC[C@H](NC(=O)c2n[nH]cc2NC(=O)c2ccccc2)CC1,6
